Screening results: PubChem, several laboratories
The list is not random: actives were taken first. Their share in the collection is about 4.2%.
KCC2 mod = KCC2 (human) Cl- transport modulation; Q9H2X9; KCC2 cells, thallium flux FluoZin-2 fluorescence; B-score of Tl+ flux slope (higher = more flux/activation; lower = inhibition) at 10 µM; 190,000 compounds, 2.2% hits; AID 1456;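 active means thallium flux slope and its plate-corrected score both differing from the plate sample mean at a set confidence after two filtering rounds, in either direction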;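 further: slope of fluorescence scaled to starting intensity during 10 to 20 s after thallium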
SUMO Mot1 rescue = inhibitors of SUMOylation pathway: yeast Mot1-301 growth rescue; S. cerevisiae Mot1-301 growth rescue, ATP luminescence, 38.5C; percent above DMSO median, 100 means doubled; growth rescue, % at 18.8 µM; 320,000 compounds, 1% hits; AID 2716;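 active means every valid replicate shows activation above 250% relative to neutral control wells; inactive means the rest, any valid replicate at or below 250%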;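 further: OY570 slx delta 5 strain wells were the positive control but not used for scaling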
KCNQ1 pot = human KCNQ1 channel potentiation or activation. 310,000 compounds, 0.35% hits. B-score at 10 µM. CHO-K1 KCNQ1, thallium flux FluxOR fluorescence; hits give high values. P51787. AID 2648;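 active means fluorescence ratio B-score, a plate-corrected score, at least three library SD, with initial intensity B-score within 5 SD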
Target sequence (P51787 whole entry, looked up): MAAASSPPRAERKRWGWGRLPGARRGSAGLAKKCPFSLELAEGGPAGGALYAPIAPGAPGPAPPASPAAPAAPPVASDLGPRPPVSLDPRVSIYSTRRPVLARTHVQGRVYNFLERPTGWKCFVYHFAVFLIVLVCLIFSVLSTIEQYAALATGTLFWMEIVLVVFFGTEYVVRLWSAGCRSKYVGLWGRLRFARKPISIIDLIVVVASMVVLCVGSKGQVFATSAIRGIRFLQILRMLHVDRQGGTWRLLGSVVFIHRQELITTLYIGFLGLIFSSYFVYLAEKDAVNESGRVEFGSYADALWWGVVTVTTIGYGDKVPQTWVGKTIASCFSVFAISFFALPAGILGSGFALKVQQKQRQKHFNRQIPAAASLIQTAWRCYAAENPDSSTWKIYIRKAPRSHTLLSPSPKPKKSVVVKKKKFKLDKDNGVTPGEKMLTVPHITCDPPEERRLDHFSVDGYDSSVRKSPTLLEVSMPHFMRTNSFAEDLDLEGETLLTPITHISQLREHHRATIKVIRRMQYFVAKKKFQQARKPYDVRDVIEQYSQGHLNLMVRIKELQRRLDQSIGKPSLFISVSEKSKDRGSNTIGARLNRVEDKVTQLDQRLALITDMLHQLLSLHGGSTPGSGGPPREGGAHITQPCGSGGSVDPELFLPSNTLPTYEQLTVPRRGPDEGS
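Doses: Single concentration per compound, DMSO matched to controls | Test system: KCNQ1-transfected CHO-K1 cells | Timing: 90 min dye loading and 20 min compound exposure, both at room temperature | Measured by: Kinetic FluxOR thallium fluorescence, 10-s 1-Hz baseline, 110-s post-stimulus read | Medium: Assay buffer with matched DMSO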
hERG rescue = hERG (human) protection from proarrhythmic block; CHO-hERG, FluxOR thallium flux, dofetilide IC70 present; 310,000 compounds, 0.51% hits; AID 1511; Q12809; activation (rescue from dofetilide block), less the hit threshold, % at 10 µM;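 active means activation above the mean of controls blocked by dofetilide plus 5 SD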;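 further: thallium influx through hERG after potassium depolarization seen as dye fluorescence rise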
KCNQ1 inh = inhibitors of human KCNQ1 potassium channel; P51787; B-score at 10 µM; 310,000 compounds, 1.3% hits; CHO-K1 KCNQ1, FluxOR thallium flux fluorescence; hits give high values;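 active means compounds whose thallium flux B-score, printed positive for inhibition, exceeds three library SD while starting fluorescence stays within three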;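 further: channel opened by potassium depolarization with thallium stimulus after 20 min compound exposure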
AI-2 QS modul = modulators of Vibrio harveyi AI-2 quorum sensing system | Vibrio harveyi JMH597 AI-2 luminescence/OD600 ratio, 9 h; hits give low values; strain lacks LuxN and CqsS sensors; 0 = neutral-control median | activity change, % at 7.5 µM | 300,000 compounds, 0.4% hits | AID 2094; in the data active means activity change below about -75%, passing the limit was not always enough;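 further: luminescence divided by OD600 gain over 9 h not by final OD600 alone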
Active calls of the source: *; i = inactive; ? = inconclusive; . = no result given.

SMILES	KCC2 mod	SUMO Mot1 rescue	KCNQ1 pot	hERG rescue	KCNQ1 inh	AI-2 QS modul
CCCn1nnc(NC(=O)c2ccc(-c3cccc(Cl)c3)o2)n1	-1.5	.	i	-19	i	28
N/C(=N\N=C\c1ccc(O)c(O)c1)c1nonc1N	-0.094	7	i	-16	i	-1
Cc1nnc(SCc2cc(=O)oc3cc(O)ccc23)n1Cc1ccccc1	-0.12	392	i	11*	i	17
CCN(CC)CCn1c(=S)[nH]c2ccccc2c1=O	0.89	-34	i	-1	i	21
COc1cccc(OCC(=O)O/N=C(\N)c2ccncc2)c1	.	0	i	-4	i	-76*
Cc1cccc(/N=C/c2sc3ccccc3c2O)n1	.	-25	8*	6.7*	i	22
Cc1cc(C)nc(NC(=O)c2c(F)c(F)c(F)c(C(=O)Nc3cc(C)cc(C)n3)c2F)c1	.	-8	i	-8	i	29
CCCC/C=C/C(NC(=O)c1ccc(-c2ccccc2)cc1)c1ccccc1 (stereo not drawn)	.	122	i	-9	i	23
CCOc1ccc(/C=N/Nc2cc(=O)n(C)c(=O)n2C)cc1	0.1	-2	i	-8	i	-1
c1cc2c3c(cccc3c1)NC1(CCC3(CC1)Nc1cccc4cccc(c14)N3)N2	-0.39	-21	i	-8	11*	12
Cc1nc([N+](=O)[O-])c(Sc2nc3ccccc3n2C)n1Cc1ccccc1	-3	-5	i	-6	i	8
Fc1ccc(NC(=S)Nc2cccnc2)cc1	-0.071	-3	i	-23	i	2
CC1([N+](=O)[O-])COC2(OC1)C(=O)Nc1ccccc12 (stereo not drawn)	.	99	i	-2	i	22
CSc1ccc(/C=C/C(=O)c2c(O)cc(C)oc2=O)cc1	.	70	i	-4	i	20
OCCC1CN(Cc2cccn2-c2cccnc2)CCN1Cc1ccc(F)cc1 (stereo not drawn)	.	358*	i	-9	i	44
CCCn1cc(S(=O)(=O)c2ccccc2)c(=O)c2cc(F)c(N3CCN(C)CC3)cc21	.	306	i	-7	i	15
O=[N+]([O-])c1ccc(N/N=C/c2sc(N3CCOCC3)nc2-c2ccccc2)c(S(=O)(=O)Nc2ccc(Cl)cc2)c1	1.2	.	i	-18	11*	11
O=S(=O)(Nc1ncnc2scc(-c3ccc(F)cc3)c12)c1cc(F)ccc1F	-2	319	i	-19	6*	-1
CN1CC(c2ccccn2)C2(SC(=S)N(Cc3ccccc3)C2=O)C12C(=O)Nc1ccccc12 (stereo not drawn)	-0.0077	70	i	-11	6*	41
O=C(Nc1cc(Cl)ccc1C(=O)O)c1ccc(CN2C(=O)c3ccccc3C2=O)cc1	.	23	i	-2	i	28
Cc1ccc(C)c(OCC(=O)NNC(=O)CSC(=S)N2CCCC2)c1	.	332*	i	-10	i	9
Clc1ccc(Cc2ccccc2)nn1	-0.02	-13	i	5.3*	i	-8
CC(C)(C)c1ccc(/C=C/C(=O)N2CCc3ccccc3C2)cc1	0.4	-15	i	-4	13*	?
CCOc1ccc(-c2cc(C(=O)NCC3CCCO3)c3ccccc3n2)cc1 (stereo not drawn)	-0.39	352*	i	-6	i	-4
COc1cccc(CNC(=S)Nc2cccc(Cl)c2C)c1	.	-5	i	-4	i	-5
Oc1ccc(C[C@H]2CNCCN2CCC23CC4CC(CC(C4)C2)C3)cc1	.	146	i	-3	6*	1
O=C(CSc1nc(=O)n2ccccc2n1)NCc1ccccc1	.	-34	8*	-16	i	24
COc1ccc([N+](=O)[O-])cc1NCc1ccccc1C	0.7	11	i	0	i	3
O=C1OC2(CCCCC2)OC(=O)C1=CNc1nc2ccccc2s1	3.7*	24	i	-14	i	12
